Source: ChEMBL document CHEMBL1141693, “Discovery of benzoylpiperazines as a novel class of potent and selective GlyT1 inhibitors” (Bioorg Med Chem Lett, 2008)
pEC50, pIC50: −log10 of the molar value. In brackets after ≈: the same amount, converted by molar mass. Activity calls are given as the source filed them. The calls are words filed in the database; no cut-off is given here.

Legend:
[1] = molecular target: T1, Sodium- and chloride-dependent glycine transporter 1 (Homo sapiens, UniProt P48067); assay: Inhibition of [3H]glycine uptake at human glycine transporter 1 expressed in CHO cells by scintillation counter; format: cell-based
T1 sequence (P48067 whole entry): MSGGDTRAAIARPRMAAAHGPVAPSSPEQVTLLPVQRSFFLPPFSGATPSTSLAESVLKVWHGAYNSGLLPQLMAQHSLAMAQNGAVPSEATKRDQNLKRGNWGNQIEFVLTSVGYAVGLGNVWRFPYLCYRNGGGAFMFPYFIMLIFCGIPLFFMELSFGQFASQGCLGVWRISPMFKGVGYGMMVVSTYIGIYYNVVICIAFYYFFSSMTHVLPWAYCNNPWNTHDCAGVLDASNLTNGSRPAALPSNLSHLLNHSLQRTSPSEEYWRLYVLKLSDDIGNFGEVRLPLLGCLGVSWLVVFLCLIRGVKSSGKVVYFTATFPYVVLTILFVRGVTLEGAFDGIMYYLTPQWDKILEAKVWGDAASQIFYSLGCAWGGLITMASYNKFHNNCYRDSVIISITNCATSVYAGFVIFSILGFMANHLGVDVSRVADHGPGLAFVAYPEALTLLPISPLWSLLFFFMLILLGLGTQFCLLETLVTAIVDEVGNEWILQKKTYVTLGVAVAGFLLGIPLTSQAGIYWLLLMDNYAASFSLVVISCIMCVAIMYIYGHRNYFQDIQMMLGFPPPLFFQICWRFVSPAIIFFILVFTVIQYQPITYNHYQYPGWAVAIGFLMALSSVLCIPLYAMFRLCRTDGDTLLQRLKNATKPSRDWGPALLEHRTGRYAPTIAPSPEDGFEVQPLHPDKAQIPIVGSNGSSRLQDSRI

[2] = molecular target: T2, Sodium- and chloride-dependent glycine transporter 2 (Homo sapiens, UniProt Q9Y345); assay: Inhibition of [3H]glycine uptake at human glycine transporter 2 expressed in CHO cells by scintillation counter; format: cell-based
T2 sequence (Q9Y345 whole entry): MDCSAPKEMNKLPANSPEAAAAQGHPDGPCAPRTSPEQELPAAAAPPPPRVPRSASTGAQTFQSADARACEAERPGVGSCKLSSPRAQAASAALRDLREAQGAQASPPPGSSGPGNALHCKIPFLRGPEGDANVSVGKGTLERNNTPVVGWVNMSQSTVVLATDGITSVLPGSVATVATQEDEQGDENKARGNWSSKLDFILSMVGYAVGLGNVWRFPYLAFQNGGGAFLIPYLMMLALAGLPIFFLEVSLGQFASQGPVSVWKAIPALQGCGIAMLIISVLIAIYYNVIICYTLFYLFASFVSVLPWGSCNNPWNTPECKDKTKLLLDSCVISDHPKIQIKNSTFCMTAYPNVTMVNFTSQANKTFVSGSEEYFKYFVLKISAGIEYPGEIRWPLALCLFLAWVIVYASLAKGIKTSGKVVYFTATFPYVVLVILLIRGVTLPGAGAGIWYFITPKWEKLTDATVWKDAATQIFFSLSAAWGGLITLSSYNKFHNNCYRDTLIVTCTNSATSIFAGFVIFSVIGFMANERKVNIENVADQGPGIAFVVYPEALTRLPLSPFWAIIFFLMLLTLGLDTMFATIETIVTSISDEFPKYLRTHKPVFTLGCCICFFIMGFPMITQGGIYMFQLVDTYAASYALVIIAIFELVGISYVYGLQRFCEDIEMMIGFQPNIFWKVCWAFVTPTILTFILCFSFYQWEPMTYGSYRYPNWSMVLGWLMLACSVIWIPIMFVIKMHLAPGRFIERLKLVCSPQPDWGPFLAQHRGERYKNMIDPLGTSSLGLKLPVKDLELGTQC
Method in brief: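 [³H]-glycine uptake inhibition in cells transfected with human GlyT2 cDNA. EC50 is the average of at least two independent experiments.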

Homo sapiens = species: Homo sapiens; assay: Selectivity ratio of IC50 for human glycine transporter 2 to IC50 for human glycine transporter 1
Method in brief: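 [³H]-glycine uptake inhibition in cells transfected with human GlyT1 or human GlyT2 cDNA. Each EC50 is the average of at least two independent experiments. Selectivity is the ratio of GlyT2 EC50 to GlyT1 EC50.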

[3] = Aqueous solubility in phosphate buffer at pH 6.5 by lyophilization solubility assay; format: physicochemical
Method in brief: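 Aqueous solubility was measured at pH 6.5 in a lyophilization solubility assay.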

[4] = Membrane permeability by PAMPA; format: ADME; settings: read-out: permeability
Method in brief: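 PAMPA artificial-membrane permeation, reported as the permeation constant Pe in 10^-6 cm/s.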

Liver microsomes [5] = assay: Metabolic stability in rat liver microsomes assessed as intrinsic clearance per […] of protein; format: ADME, Microsome
Method in brief: (§1)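 Intrinsic clearance measured in liver microsomes from rat, mouse or human, expressed per mg microsomal protein.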

Liver microsomes [6] = assay: Metabolic stability in human liver microsomes assessed as intrinsic clearance per […] of protein; format: ADME, Microsome; method in brief: as §1
[7] = Inhibition of phosphodiesterase at 10 uM
Method in brief: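 CEREP selectivity panel of 80 targets: transmembrane and soluble receptors, enzymes, ion channels and monoamine transporters. Single test concentration of 10 µM; read-out is percent inhibition.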

MAO-A = molecular target: T3, MAO-A (Homo sapiens, UniProt P21397); assay: Inhibition of MAOA at 10 uM
T3 sequence (P21397 whole entry): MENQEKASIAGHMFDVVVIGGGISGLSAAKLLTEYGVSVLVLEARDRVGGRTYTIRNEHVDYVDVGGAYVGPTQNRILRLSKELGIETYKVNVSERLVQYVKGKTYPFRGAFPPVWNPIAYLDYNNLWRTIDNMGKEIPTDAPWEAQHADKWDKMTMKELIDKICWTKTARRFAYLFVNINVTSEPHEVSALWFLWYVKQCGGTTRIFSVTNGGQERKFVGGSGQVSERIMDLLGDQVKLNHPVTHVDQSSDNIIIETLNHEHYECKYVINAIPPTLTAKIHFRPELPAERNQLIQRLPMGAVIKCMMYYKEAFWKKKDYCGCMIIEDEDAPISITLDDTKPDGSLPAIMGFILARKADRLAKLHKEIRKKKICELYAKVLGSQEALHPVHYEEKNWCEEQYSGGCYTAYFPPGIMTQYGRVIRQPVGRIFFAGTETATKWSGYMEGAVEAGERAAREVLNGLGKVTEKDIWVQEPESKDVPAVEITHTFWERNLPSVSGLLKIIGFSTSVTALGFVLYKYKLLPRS
Method in brief: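 CEREP selectivity screen across a panel of 80 targets (receptors, enzymes, ion channels, monoamine transporters). Percent inhibition was read at a single test concentration.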

[8] = molecular target: T4, Catechol O-methyltransferase (Homo sapiens) (UniProt P21964); assay: Inhibition of catechol-O-methyl transferase at 10 uM
T4 sequence (whole entry): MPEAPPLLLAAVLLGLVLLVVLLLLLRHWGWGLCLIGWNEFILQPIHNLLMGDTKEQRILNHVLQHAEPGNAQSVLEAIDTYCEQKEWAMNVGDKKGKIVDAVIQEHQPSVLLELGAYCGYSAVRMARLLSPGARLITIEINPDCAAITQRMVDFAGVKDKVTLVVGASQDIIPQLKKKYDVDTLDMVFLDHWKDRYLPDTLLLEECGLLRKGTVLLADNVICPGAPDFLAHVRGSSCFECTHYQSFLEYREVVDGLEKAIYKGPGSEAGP
Method in brief: (§2)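 Run within an outsourced CEREP selectivity screen of 80 targets (transmembrane and soluble receptors, enzymes, ion channels, monoamine transporters). The compound was tested at a single concentration and the read-out was percent inhibition of each target.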

[9] = molecular target: Acetylcholinesterase (Homo sapiens) (UniProt P22303); assay: Inhibition of acetylcholinesterase at 10 uM; method in brief: as §2
[10] = Fraction unbound in mouse plasma at 10 mg/kg, po; format: ADME, organism-based; set-up: dose 10 mg/kg, route oral
Cytochrome P450 2D6 = Cytochrome P450 2D6 (Homo sapiens, UniProt P10635); assay: Inhibition of CYP2D6; format: ADME
[11] = Metabolic stability in mouse liver microsomes assessed as intrinsic clearance per […] of protein; format: ADME, Microsome; method in brief: as §1
[12] = molecular target: T5, Sodium- and chloride-dependent glycine transporter 2 (Homo sapiens) (UniProt Q9Y345); assay: Inhibition of [3H]glycine uptake at human glycine transporter 2 expressed in CHO cells at 30 uM by scintillation counter; format: cell-based
T5 sequence (whole entry): T2 sequence (Q9Y345 whole entry)

[13] = Clearance in mouse at 2 mg/kg, iv; format: ADME, organism-based; set-up: dose 2 mg/kg, route intravenous; settings: in vivo
[14] = Volume of distribution at steady state in mouse at 2 mg/kg, iv; format: ADME, organism-based; set-up: dose 2 mg/kg, route intravenous; settings: in vivo, read-out: Vdss
[15] = Oral bioavailability in mouse at 10 mg/kg; format: ADME, organism-based; settings: in vivo
[16] = Half life in mouse at 10 mg/kg, po; format: ADME, organism-based; set-up: dose 10 mg/kg, route oral; settings: in vivo
[17] = Cmax in mouse plasma at 10 mg/kg, po; format: ADME, organism-based; set-up: dose 10 mg/kg, route oral
[18] = Cmax in mouse brain at 10 mg/kg, po; format: ADME, organism-based; set-up: dose 10 mg/kg, route oral
[19] = Ratio of drug level in brain to plasma in mouse at 10 mg/kg, po; format: ADME, organism-based; set-up: dose 10 mg/kg, route oral; settings: read-out: BPR
Method in brief: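 Mouse pharmacokinetics after a 10 mg/kg oral dose. Brain/plasma ratio taken from brain Cmax (ng/g) and plasma Cmax (ng/mL). Values are the average of two independent experiments.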

Chain of Acetylcholinesterase (Homo sapiens) (P22303 whole entry): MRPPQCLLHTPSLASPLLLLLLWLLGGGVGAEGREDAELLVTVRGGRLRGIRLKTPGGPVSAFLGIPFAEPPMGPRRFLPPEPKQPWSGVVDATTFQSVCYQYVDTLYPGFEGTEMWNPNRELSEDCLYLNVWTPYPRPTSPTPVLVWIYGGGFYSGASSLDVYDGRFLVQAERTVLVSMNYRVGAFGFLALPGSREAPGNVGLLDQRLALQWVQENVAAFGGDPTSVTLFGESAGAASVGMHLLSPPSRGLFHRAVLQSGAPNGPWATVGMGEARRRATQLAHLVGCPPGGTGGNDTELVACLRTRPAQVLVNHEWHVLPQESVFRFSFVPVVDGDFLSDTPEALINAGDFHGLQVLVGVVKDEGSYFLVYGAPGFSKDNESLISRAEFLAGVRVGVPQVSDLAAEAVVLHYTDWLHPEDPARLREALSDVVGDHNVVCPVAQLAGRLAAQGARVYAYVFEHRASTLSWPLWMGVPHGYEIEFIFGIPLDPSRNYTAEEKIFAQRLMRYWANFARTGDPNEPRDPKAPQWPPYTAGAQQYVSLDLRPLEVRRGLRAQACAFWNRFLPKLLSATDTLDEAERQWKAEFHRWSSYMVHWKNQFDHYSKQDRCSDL
Chain of Cytochrome P450 2D6 (P10635 whole entry): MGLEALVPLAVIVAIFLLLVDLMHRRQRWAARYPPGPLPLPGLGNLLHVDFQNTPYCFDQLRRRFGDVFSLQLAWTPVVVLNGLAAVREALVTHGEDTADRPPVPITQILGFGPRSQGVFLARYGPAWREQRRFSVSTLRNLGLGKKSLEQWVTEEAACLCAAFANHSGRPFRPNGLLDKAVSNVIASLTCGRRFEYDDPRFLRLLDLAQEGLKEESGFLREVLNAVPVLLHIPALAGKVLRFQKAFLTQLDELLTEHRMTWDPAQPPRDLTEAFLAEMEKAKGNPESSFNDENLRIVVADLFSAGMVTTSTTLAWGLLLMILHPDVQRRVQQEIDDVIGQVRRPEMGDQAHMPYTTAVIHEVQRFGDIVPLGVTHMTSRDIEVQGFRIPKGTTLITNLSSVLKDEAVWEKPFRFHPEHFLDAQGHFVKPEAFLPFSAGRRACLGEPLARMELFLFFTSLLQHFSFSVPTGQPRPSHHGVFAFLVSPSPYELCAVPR

## CC(=O)c1ccc(N2CCN(C(=O)c3cc(S(C)(=O)=O)ccc3N3CCOCC3)CC2)c(F)c1
[1]
  pEC50: 7.15
[2]
  pEC50: < 4.52
Homo sapiens
  Ratio EC50: > 417
[3]
  solubility: 30 µg/mL (≈ 61.3 µM)
[4]
  Papp: 3.1 ×10⁻⁶ cm/s
Liver microsomes [5]
  clearance: 40 µL/min/mg
Liver microsomes [6]
  clearance: 26 µL/min/mg
[7]
  inhibition: < 20%
MAO-A
  inhibition at 10 µM: < 20%
[8]
  inhibition: < 20%
[9]
  inhibition: < 20%

## CS(=O)(=O)c1ccc(OCC2CC2)c(C(=O)N2CCN(c3ccc(C#N)cc3F)CC2)c1
[10]
  fraction unbound: 0.12
Cytochrome P450 2D6
  pIC50: < 4.54
[1]
  pEC50: 7.80
[3]
  solubility: 31 µg/mL (≈ 67.8 µM)
[4]
  Papp: 3.2 ×10⁻⁶ cm/s
Liver microsomes [6]
  clearance: 4 µL/min/mg
[11]
  clearance: 9 µL/min/mg
[12]
  Activity: inactive
[13]
  clearance: 9.5 mL/min/kg
[14]
  Vd: 2.8 L/kg
[15]
  bioavailability: 100%
[16]
  half-life: 5.8 h
[17]
  Cmax: 3880 ng/mL
[18]
  Cmax: 373 ng/g
[19]
  Kp: 0.1
